In this series the test system is MS2 coat protein. Kind of series: apparent Kd, MS2 coat protein; higher = weaker binding; RNA-MaP array; FMN 200 µM where present. Put shortly: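 Designs on Illumina sequencing-chip clusters, transcribed by stalled E. coli RNA polymerase, were exposed to SNAP-549-labelled MS2 coat protein in doubling steps from 0.7 or 1.5 nM up to 3 µM, without and then with constant ligand. The buffer held 100 mM Tris-HCl pH 7.5, 80 mM KCl, 4 mM MgCl2, BSA, DTT, yeast tRNA and Tween-20. Apparent Kd values are medians of filtered per-cluster binding-curve fits to green signal normalised to red-channel RNA signal and control-cluster median Fmax.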

Where [1] appears, read: designed as: ON switch for flavin mononucleotide, no ligand.
[2] abbreviates: ligand present: flavin mononucleotide, designed as: ON switch for flavin mononucleotide.
[3] abbreviates: designed as: OFF switch for flavin mononucleotide, no ligand.
Where [4] appears, read: ligand present: flavin mononucleotide, designed as: OFF switch for flavin mononucleotide.

As to “GGAGCCGAUACUGAGGAUAUUCAUAUUAAAACAUGAGGAUCACCCAUGUAGGCCAGAAGGCCUUGGGAGAAGGCAGAUCGGCUCC”, the apparent Kd (in general, a dissociation constant that holds for the conditions of the assay) by setting is: under setting [1], 417 nM; under setting [2], 26 nM.
As for “UCCAAGCUAGGAUAUACCCAGGGUUUGUUCUCUAACAAAACACAUGAGGAUCACCCAUGUAGAAGGAGCCGGGA”, the “apparent Kd” value is 58.1 nM under setting [3] and 62.9 nM under setting [4].
“UGCCGUAGAGGAUAUACAUAGAAAUAGAUUCAUGUAAAACUACAUGAGGAUCACCCAUGUAGAAGGCUAUGGCU”: the “apparent Kd” value under setting [3] was found to be 21.6 nM and the “apparent Kd” value under setting [4] is 137 nM.
On to “AUUAUUUACAUAGGAUAUUGUUACAUGAGGAUCACCCAUGUUUUCAUGGUAUUAAUAUAUUAUUUCAAGAAGGAUGUAGUUACA”, for which the “apparent Kd” value is, setting by setting: under setting [1], 37.4 nM; under setting [2], 20.9 nM.
As for “UGCUAAUUGUAGAAGGGUGACAUGAGGAUCACCCAUGUUCACAUGCGAUUUACGGCGCAUGUUCCACAGGAUAUACAGUUGAGU”, the “apparent Kd” value was 342 nM under setting [1] and 60.1 nM under setting [2].
In the case of “UUGUAGUACGUAGGAUAUCAUUGAGGAUCACCCUGAGAAGGACGUGAGGACAUGAGGAUCACCCAUGUGGAUCACCCAUGUCAU”, the “apparent Kd” value was determined as 329 nM under setting [3] and 231 nM under setting [4].
Take “GACUGAUUGUAGAAGGUACUUGAAAAUAUUUAAUAACUCAUGUGACAUGAGGAUCACCCAUGUAGUAAGGAUAUACAUAUCACA”: the “apparent Kd” value is, setting by setting: under setting [1], 198 nM; under setting [2], 91 nM.
The corresponding values for “GUGGUCUGACAUGAGGAUCACCCAUGUGGAAUAAAUACGGGUUAGGAUAUCUUGAGGAUCACCCAAGAGAAGGGAUGGAUGGUC” are 100 nM and 106 nM.
As for “UCAGGCUUCGAGAAGGACAUGAAUCGUAGCAUUGCUACGAUGAAUUAUACAUGAGGAUCACCCAUGUAGGAUAUCGGAGUCUGC”, the “apparent Kd” value under setting [4] came out at 6.34 nM.
As to “GAAAAUACAUGAGGAUCACCCAUGUAGGAUAUCGCUAUUGUAAUCAUGUUACAUGAUUACAAUAGCGAGAAGGACGUGAGAAAG”, the “apparent Kd” value was 24.7 nM under setting [3] and 22.3 nM under setting [4].
On the same counts, the results for “CUUAAACAUGAGGAUCACCCAUGUCAGGAUAUGAUACUAUGUACUUCGGUACAUAGUAUCAGAAGGGAUAUGAA” are 49 nM and 64.8 nM.
On to “AUUUGUAACCAGAAGGACAUGAGGAUCACCCAUGUAGGAUAUGGGCUUCUCAGGGCUGAGGAGUGAUCCCACAGGGACUUACGG”, for which the “apparent Kd” value amounted to 117 nM under setting [1] and 18 nM under setting [2].
In the case of “ACAAUAGUAUCACAUGUAUUACAUGAGGAUCACCCAUGUAACUAGGAUAUGUUUUAGAAUUUACAACAGAAGGAGUUAUUAUGU”, the “apparent Kd” value by setting is: under setting [3], 8.48 nM; under setting [4], 14.1 nM.
On the same counts, the results for “UUAUUGUGAGGAUAUCCAAUAUAUGACAUGAGGAUCACCCAUGUUUCCACUCGUACCUCCGGAGAAGGCACAUUUU” are 30.8 nM and 21.7 nM.
The corresponding values for “GAUCAACAUGAGGAUCACCCAUGUCAGGAUAUGAUACUAUGUACUUCGGUACAUAGUAUCAGAAGGGACAGAUC” are 122 nM and 296 nM.
Take “UUUUAACAUGAGGAUCACCCAUGUGAGGAUAUCGAAAUUUAUAUUUAUAUUAAUAUAACGAGAAGGCACAUUUU”: the “apparent Kd” value turned out to be 55.5 nM under setting [3] and 83.2 nM under setting [4].
For the sequence “CCCAAACUUGGGCUUGGUGGUGCAUAGGAUAUCCUUGAACAUGAGGAUCACCCAUGUACAACUGUGGAGAAGGGUGCAGGGCCU”, the “apparent Kd” value is 372 nM under setting [1] and 111 nM under setting [2].
“GAUCCUCGGUCAGGAUAUCCCGGCCGGCGGCCGGGAGAAGGGACAUGAGGAUCACCCAUGUUUCGGUCCUUACCCGCUUGGGUC”: the “apparent Kd” value by setting is: under setting [3], 34 nM; under setting [4], 37.1 nM.
As for “CAGCCCUGAGGAUAUCCAUCCUUGUACAUGAGGAUCACCCAUGUUUUCCUCUGGGCUUUUGGAGAAGGCAGGUAUC”, the “apparent Kd” value under setting [3] was 78.3 nM and the “apparent Kd” value under setting [4] is 82.3 nM.
In the case of “AUGUGCCGGUCAGGAUAUCAACCACAUUGGCCAUGAGAAGGGACAGCACAUGAGGAUCACCCAUGUACACGCUGUGCGGAUGGG”, the “apparent Kd” value runs as follows: under setting [3], 273 nM; under setting [4], 122 nM.
On the same counts, the results for “AGCAGACGAGGAUAUGAUAAAGAUCACAUGAGGAUCACCCAUGUACGCAGGAUACUGCGAUCAGAAGGCGUCUGCU” are 13 nM and 13.8 nM.
The corresponding values for “AAGUAGGUAGGAUAUACAUGGAUAUACAUUCAUGUGGACCUACAUGAGGAUCACCCAUGUAGAAGGACCUACAA” are 34.8 nM and 64.2 nM.
On the same counts, the results for “UUUUUGUCAGGAUAUCGUUAAUUUAAUUGUUUGUAUUAGUUCGAGAAGGGACAUGAGGAUCACCCAUGUUUUUU” are 23.9 nM and 39.6 nM.
As for “UCCAAACUUGGACUUGGUGGUGCAUAGGAUAUCCUUGGACAUGAGGAUCACCCAUGUACAACUGUGGAGAAGGGUGCAGGGCCU”, the “apparent Kd” value runs as follows: under setting [1], 427 nM; under setting [2], 91.3 nM.
The corresponding values for “CAGCGCUGUUGAGAGGAUAUGCGGUGAUGGACAUGAGGAUCACCCAUGUUAGCGAUAGCAUUACGGUAGAAGGCUCUACAGCUGC” are 18.5 nM and 12.3 nM.
As to “GUCGUGUAAGGAUAUGCAUCGAGGUAGCGAAUGUUGCAGGUGUAGAAGGUACAUGAGGAUCACCCAUGUAAUGU”, the “apparent Kd” value came to 22.2 nM under setting [3] and 30.1 nM under setting [4].
As to “AUUAAACAUGAGGAUCACCCAUGUAAUAAUAUGGGAGGAUAUGCGAAUUUAAUUAUUUAAGCAGAAGGCCUAAUUA”, the “apparent Kd” value was 63 nM under setting [1] and 19.2 nM under setting [2].
On to “GCAUUUUAUGCAGGAUAUUGAAUUCGGAUUAAACAAGAAGGGCAUAACAUGAGGAUCACCCAUGUUUUAUAGGUAUCUAUGAAC”, for which the “apparent Kd” value amounted to 53.1 nM under setting [3] and 116 nM under setting [4].
With “UUGGACGUCGUCGGAUAUGUAGGAUAUUCCUACAUGAGGAUCACCCAUGUUGACAUGGAAGAAGGACAGAAGGACGAUGUCCAU”, the “apparent Kd” value under setting [1] came to 83 nM and the “apparent Kd” value under setting [2] worked out at 4.6 nM.
As for “CCAGCGUAUGUAAGGAUAUGCUGGUCCUUGGAUCAGCAGAAGGUACAUGAGGAUCACCCAUGUGUAAUCGUUGG”, the “apparent Kd” value reads like this: under setting [3], 20.6 nM; under setting [4], 56.1 nM.
On the same counts, the results for “CGACCACAUGAGGAUCACCCAUGUAAGGAUAUAUUGAAUGAGCCGGCGGCAGUAAAAGAUAGAAGGUGCGUGUA” are 23.1 nM and 22 nM.
The corresponding values for “CACUGCAAUGUAGGAUAUCGACUGGAUAACAGUCGAGAAGGACAUGAGGAUCACCCAUGUCAUCCUAAUAAUAAAUAAGCAGUG” are 15.3 nM and 19.1 nM.
For “AAGAAAGAAACAUAGGAUAUCAAGAAUAUAACAUGAGGAUCACCCAUGUAAAUACGAAAGUAUAAUGAGAAGGAUGGAUGAUCUUC”, the “apparent Kd” value worked out at 93.7 nM under setting [1] and 89 nM under setting [2].
The corresponding values for “AGCUGCCGGUCACAUGAGGAUCACCCAUGUAACCUGCAUUCACAGGAUAUGUUGGCUCCUUGCCGGCAGAAGGGUGAAGCGCCG” are 371 nM and 107 nM.
On to “UAAUUUUGUCAAGGAUAUGUAAUAUAGAUUAGAAAACAUGAGGAUCACCCAUGUAUAUGGUGGGAACAGAAGGUGAAUGGUGUA”, for which the “apparent Kd” value under setting [3] came out at 165 nM and the “apparent Kd” value under setting [4] was determined as 155 nM.
The corresponding values for “CAGCCCUGAGGAUAUCUCAUCUCGCACAUGAGGAUCACCCAUGUUCUUCUCUGGGUUUCGAGAGAAGGCAGGCCUC” are 586 nM and 434 nM.

Values taken from the EternaBench riboswitch data.
